# Measured values published in ChEMBL document CHEMBL2029262, “Receptor-ligand interaction-based virtual screening for novel Eg5/kinesin spindle protein inhibitors” (J Med Chem, 2012).
# The source made the active and inactive calls. No cut-off for these calls is given here.
# Columns and labels:
# [1] = target: T1, Kinesin-like protein KIF11 (Homo sapiens, UniProt P52732); assay: (§1) Inhibition of Eg5 ATPase activity by pyruvate kinase/lactate dehydrogenase-linked assay
# T1 sequence (P52732 whole entry): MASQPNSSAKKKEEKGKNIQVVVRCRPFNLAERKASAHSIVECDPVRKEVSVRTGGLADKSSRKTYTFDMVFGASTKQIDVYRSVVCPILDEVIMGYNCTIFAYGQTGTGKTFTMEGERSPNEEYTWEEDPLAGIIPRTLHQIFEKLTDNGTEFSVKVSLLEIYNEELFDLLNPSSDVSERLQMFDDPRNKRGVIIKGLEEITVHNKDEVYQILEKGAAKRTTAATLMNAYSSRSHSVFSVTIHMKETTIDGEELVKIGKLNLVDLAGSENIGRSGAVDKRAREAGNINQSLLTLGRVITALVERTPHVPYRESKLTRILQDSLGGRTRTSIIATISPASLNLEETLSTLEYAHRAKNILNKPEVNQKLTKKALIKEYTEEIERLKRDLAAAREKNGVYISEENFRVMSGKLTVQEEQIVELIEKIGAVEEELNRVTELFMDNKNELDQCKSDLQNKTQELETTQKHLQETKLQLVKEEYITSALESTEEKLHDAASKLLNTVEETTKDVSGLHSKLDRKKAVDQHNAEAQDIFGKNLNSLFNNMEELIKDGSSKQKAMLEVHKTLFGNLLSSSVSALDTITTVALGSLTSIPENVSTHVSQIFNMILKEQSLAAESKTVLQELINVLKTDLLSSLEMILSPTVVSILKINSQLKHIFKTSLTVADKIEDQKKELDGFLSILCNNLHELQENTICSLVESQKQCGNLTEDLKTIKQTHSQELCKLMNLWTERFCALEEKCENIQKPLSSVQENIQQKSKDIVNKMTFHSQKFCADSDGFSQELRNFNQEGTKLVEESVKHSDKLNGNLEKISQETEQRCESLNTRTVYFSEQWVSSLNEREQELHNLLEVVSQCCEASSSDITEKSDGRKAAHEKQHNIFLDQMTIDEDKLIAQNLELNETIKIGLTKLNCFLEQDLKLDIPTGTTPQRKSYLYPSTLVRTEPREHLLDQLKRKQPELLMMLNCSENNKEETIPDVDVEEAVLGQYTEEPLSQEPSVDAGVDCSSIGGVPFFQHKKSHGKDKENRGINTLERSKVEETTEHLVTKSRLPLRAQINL
# How it was run: (§2)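 Basal steady-state ATPase of 200 nM Eg5 2–368, measured by pyruvate kinase/lactate dehydrogenase coupling in ACES buffer pH 6.9 with Mg acetate, EGTA, EDTA and β-mercaptoethanol, at 25 °C with up to 2.0% DMSO. STLC was the positive control. Each concentration was run in triplicate and reported as mean ± SD to give IC50.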
# [2] = system: DU-145; assay: Growth inhibition of human DU145 cells after 2 days by MTT assay; type: functional
# How it was run: (§3)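 DU145 or HT29 cells in RPMI 1640 with 10% heat-inactivated FBS, 37 °C, 5% CO2. Seeded at 3 × 10^3 cells/well, exposed to a range of compound concentrations in duplicate for two days. Read-out was MTT-type tetrazolium dye for up to 4 h, overnight solubilization of formazan, then OD at 570 nm. GI50 was derived.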
# [3] = system: HeLa; assay: Induction of monoastral spindle formation in human HeLa cells at 25 uM after 8 hrs by immunofluorescence assay; type: functional, cell-based
# How it was run: (§4)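 HeLa cells grown in D-MEM with 10% fetal calf serum on poly-D-lysine-coated coverslips and allowed to adhere at least 36 h. Compounds were diluted in medium from 25 mM DMSO stocks and applied for 8 h. Cells were fixed in 2% paraformaldehyde, permeabilized with 0.2% Triton X-100, and stained for β-tubulin and centromeres, with DAPI for DNA. Mitotic cells with monoastral versus bipolar spindles were counted by epifluorescence microscopy.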
# [4] = system: HT-29; assay: Growth inhibition of human HT-29 cells after 2 days by MTT assay; type: functional; how it was run: as §3
# [5] = target: T2, Kinesin heavy chain isoform 5C (Homo sapiens, UniProt O60282); assay: Inhibition of human Kif5C ATPase activity by pyruvate kinase/lactate dehydrogenase-linked assay
# T2 sequence (O60282 whole entry): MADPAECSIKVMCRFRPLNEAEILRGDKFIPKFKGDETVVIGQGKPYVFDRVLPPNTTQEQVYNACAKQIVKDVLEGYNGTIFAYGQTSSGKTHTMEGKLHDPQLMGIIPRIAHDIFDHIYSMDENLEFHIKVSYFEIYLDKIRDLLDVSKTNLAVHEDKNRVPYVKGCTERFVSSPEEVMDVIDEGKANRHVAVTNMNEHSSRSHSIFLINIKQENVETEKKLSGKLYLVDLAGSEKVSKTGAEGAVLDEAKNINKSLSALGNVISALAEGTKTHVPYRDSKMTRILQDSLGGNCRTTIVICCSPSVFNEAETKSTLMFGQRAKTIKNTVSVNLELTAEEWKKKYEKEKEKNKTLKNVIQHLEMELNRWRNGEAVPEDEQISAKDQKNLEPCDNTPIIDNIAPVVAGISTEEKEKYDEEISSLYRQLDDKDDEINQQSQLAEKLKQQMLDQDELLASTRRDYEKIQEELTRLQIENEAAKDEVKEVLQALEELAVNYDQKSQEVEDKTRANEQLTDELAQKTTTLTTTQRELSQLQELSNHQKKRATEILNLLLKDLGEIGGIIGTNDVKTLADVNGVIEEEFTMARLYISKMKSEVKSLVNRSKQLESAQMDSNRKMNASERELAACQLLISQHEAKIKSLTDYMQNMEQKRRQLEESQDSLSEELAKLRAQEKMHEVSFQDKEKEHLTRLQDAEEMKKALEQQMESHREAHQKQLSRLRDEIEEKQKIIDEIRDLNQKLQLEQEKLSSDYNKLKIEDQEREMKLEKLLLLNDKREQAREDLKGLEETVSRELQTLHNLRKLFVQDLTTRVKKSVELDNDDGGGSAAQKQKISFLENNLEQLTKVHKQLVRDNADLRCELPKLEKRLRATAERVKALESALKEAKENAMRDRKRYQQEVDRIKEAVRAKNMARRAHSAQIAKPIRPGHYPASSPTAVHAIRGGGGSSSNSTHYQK
# How it was run: (§5)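 HsKif5A or HsKif5C ATPase measured with the same pyruvate kinase/lactate dehydrogenase-linked format, at 25 °C in ACES buffer pH 6.9 with up to 2.0% DMSO. Concentrations were run in triplicate.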
# [6] = target: T3, Kinesin-like protein KIF11 (Homo sapiens) (UniProt P52732); assay: as §1; set-up: concentration or dose not given beside the values; how it was run: as §2
# T3 sequence (whole entry): T1 sequence (P52732 whole entry)
# [7] = target: T4, Kinesin heavy chain isoform 5A (Homo sapiens, UniProt Q12840); assay: Inhibition of human Kif5A ATPase activity by pyruvate kinase/lactate dehydrogenase-linked assay; how it was run: as §5
# T4 sequence (Q12840 whole entry): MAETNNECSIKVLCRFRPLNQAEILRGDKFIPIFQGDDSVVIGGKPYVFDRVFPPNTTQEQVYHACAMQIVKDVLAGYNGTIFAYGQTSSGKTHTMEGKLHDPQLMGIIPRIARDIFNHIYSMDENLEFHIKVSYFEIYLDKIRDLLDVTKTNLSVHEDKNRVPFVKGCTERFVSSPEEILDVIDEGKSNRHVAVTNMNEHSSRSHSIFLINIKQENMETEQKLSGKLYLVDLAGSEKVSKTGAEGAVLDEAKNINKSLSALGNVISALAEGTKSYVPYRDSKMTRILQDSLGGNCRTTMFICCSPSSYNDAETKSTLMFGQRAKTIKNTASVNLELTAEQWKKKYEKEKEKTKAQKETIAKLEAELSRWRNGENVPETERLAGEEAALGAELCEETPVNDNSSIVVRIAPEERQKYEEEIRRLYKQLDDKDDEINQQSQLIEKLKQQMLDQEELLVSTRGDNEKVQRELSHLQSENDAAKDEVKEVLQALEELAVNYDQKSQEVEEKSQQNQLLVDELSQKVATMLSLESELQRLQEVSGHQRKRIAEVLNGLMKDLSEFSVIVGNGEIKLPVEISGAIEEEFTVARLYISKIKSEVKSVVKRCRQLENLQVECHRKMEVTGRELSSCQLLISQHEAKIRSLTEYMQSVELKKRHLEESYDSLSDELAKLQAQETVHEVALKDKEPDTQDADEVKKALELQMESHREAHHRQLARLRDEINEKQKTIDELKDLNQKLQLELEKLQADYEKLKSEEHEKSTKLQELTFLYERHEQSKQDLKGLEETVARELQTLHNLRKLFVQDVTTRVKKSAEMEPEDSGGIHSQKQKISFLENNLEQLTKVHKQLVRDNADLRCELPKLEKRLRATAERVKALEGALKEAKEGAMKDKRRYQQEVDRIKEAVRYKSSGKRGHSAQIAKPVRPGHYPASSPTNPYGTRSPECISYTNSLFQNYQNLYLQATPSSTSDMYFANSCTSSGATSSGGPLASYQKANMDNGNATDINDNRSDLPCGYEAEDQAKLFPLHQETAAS
# [8] = system: DU-145; assay: Selectivity ratio of GI50 for human DU145 cells to GI50 for human HT29 cells; type: functional
# [9] = system: HeLa; assay: Induction of monoastral spindle formation in human HeLa cells assessed as interphase cells with cortical MT bundles at 25 uM after 8 hrs by immunofluorescence assay; type: functional, cell-based
# [10] = system: HeLa; assay: Induction of monoastral spindle formation in human HeLa cells at 50 uM after 8 hrs by immunofluorescence assay; type: functional; how it was run: as §4
# [11] = system: HeLa; assay: Induction of monoastral spindle formation in human HeLa cells assessed as cells with misaligned chromosomes at 25 uM after 8 hrs by immunofluorescence assay; type: functional, cell-based
Structure (SMILES),IC50 [1],"GI50 ([2]; DU-145, 48 h) [µM]","GI50 ([4]; HT-29, 48 h) [µM]",IC50 [5],inhibition ([6]; concentration not given here) [%],IC50 ([1]; read-out: IC50) [µM],GI50 [2],IC50 [7],GI50 [4],IC50 ([5]; read-out: IC50) [µM],IC50 ([7]; read-out: IC50) [µM],inhibition [6],Activity [3],RatioGI50 [8],Activity [9],Activity [10] [%],Activity [11]
Cc1cc(F)ccc1S(=O)(=O)N(C(=O)C1CCCCC1)c1ccc2oc(=O)sc2c1,Not Active,41.2,19.4,,,,,,,,,,inactive,,,,
Cc1ccc2c(c1)-c1cc(C)nn1C(c1ccccc1F)N2 (stereo unspecified),,,,Not Active,60,6.3,inactive,Not Active,inactive,,,,inactive,,,,
COC(=O)c1c(C)oc2c1cc(NS(=O)(=O)c1ccc(C(=O)O)cc1)c1ccccc12,,,,Not Active,80,79.1,inactive,Not Active,inactive,,,,inactive,,,,
COc1ccc(NC(=O)CC2C(=O)N(c3ccccc3)C(=S)N2CCc2sccc2C)cc1 (stereo unspecified),,42.3,19.6,Not Active,60,2.4,,Not Active,,,,,,2,,,
COC(=O)c1c(NC(=O)c2ccccc2Br)sc(C)c1C,,> 100,33.7,,,,,,,,,inactive,,,,,Active

# More lines, in order of falling GI50 ([2]; DU-145, 48 h), values ahead:
IC50 [1],"GI50 ([2]; DU-145, 48 h) [µM]","GI50 ([4]; HT-29, 48 h) [µM]",IC50 [5],inhibition ([6]; concentration not given here) [%],IC50 ([1]; read-out: IC50) [µM],GI50 [2],IC50 [7],GI50 [4],IC50 ([5]; read-out: IC50) [µM],IC50 ([7]; read-out: IC50) [µM],inhibition [6],Structure (SMILES),Activity [3],RatioGI50 [8],Activity [9],Activity [10] [%],Activity [11]
,34.3,17.7,Not Active,60,1,,Not Active,,,,,COc1ccc(N2C(=O)C(CC(=O)Nc3ccccc3)N(CCc3cccs3)C2=S)cc1 (stereo unspecified),,2,,50,
,31,16.7,Not Active,80,0.6,,Not Active,,,,,Cc1ccsc1CCN1C(=S)N(c2ccc(F)cc2)C(=O)C1CC(=O)Nc1ccc(F)cc1 (stereo unspecified),Active,2,,,
Not Active,21,4.4,,,,,,,,,,O=C(O)CSc1cc(NS(=O)(=O)c2ccc(C(=O)O)cc2)c2ccccc2c1O,,,Active,,
,8.7,9.3,,60,41.5,,,,50,50,,Cc1ccc(-n2c(=O)[nH]c3c(C(N)=O)nc(-c4ccc(F)cc4F)nc32)cc1C,inactive,,,,
